38 compounds from ChEMBL document CHEMBL4393708, “Pyridinylimidazoles as dual glycogen synthase kinase 3β/p38α mitogen-activated protein kinase inhibitors” (Eur J Med Chem, 2019) can be followed below.

pIC50: −log10 of the molar value. Some results are limits rather than exact numbers.

For series [1], the target named is Glycogen synthase kinase-3 beta (Homo sapiens, UniProt P49841). The experiment in a line: Competitive inhibition of human recombinant full length GSK3beta using YRRAAVPPSPSLSRHSSPHQ(pS)EDEEE as substrate preincubated with enzyme for 10 mins followed by substrate and 25 uM ATP addition measured after 60 mins by ADP-Glo luminescence assay. An outline of the steps: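 Compounds in serial dilutions were preincubated with kinase for 10 min at rt. Substrate/ATP was then added and the reaction ran 60 min at rt. ADP-Glo reagent 60 min, detection reagent 30 min, then luminescence read (500 ms integration).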
On the technique in general: ADP-Glo turns the ADP formed in a reaction into a luminescent signal.

Series [2] has as its target T1, Mitogen-activated protein kinase 14 (Homo sapiens, UniProt Q16539). The experiment in a line: Inhibition of p38alpha MAPK (unknown origin) using ATF-2 as substrate after 1 hr by ELISA.
The target in series [3] is Glycogen synthase kinase-3 alpha (Homo sapiens, UniProt P49840). The experiment in a line: Inhibition of human recombinant full length GSK3alpha using YRRAAVPPSPSLSRHSSPHQ(pS)EDEEE as substrate preincubated with enzyme for 10 mins followed by substrate and 25 uM ATP addition measured after 60 mins by ADP-Glo luminescence assay. In outline:
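Recombinant human GSK3α at 0.50 ng/µL, 25 µM ATP, 0.2 µg/µL substrate G50-58, serial compound dilutions. Kinase was preincubated with compound 10 min at rt, then run 60 min at rt after substrate/ATP addition. ADP-Glo reagent 60 min, detection reagent 30 min, luminescence read. Uninhibited-kinase and ATP/substrate-only controls were included.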

Series [4] in a line: Metabolic stability in human liver microsomes assessed as parent compound remaining after 20 mins by LC-MS analysis relative to control. The format is ADME, Microsome. Conditions: read-out: Stability. A general note: Liver microsomes are vesicles of endoplasmic reticulum, rich in cytochrome P450 enzymes.
Series [5] can be described thus: Metabolic stability in human liver microsomes assessed as parent compound remaining after 10 mins by LC-MS analysis relative to control. It counts as ADME, Microsome. The following applies: read-out: Stability.
Series [6] can be described thus: Metabolic stability in human liver microsomes assessed as parent compound remaining after 30 mins by LC-MS analysis relative to control. The following applies: read-out: Stability. The format is ADME, Microsome.
A short description of series [7]: Metabolic stability in human liver microsomes assessed as parent compound remaining after 240 mins by LC-MS analysis relative to control. The format is ADME, Microsome. Conditions: read-out: Stability.
Series [8] can be described thus: Metabolic stability in human liver microsomes assessed as parent compound remaining after 60 mins by LC-MS analysis relative to control. It counts as ADME, Microsome. The following applies: read-out: Stability.
Series [9] in a line: Metabolic stability in human liver microsomes assessed as parent compound remaining after 180 mins by LC-MS analysis relative to control. The format is ADME, Microsome. Conditions: read-out: Stability.
Series [10] is described as follows: Metabolic stability in human liver microsomes assessed as parent compound remaining after 120 mins by LC-MS analysis relative to control. It counts as ADME, Microsome. Conditions: read-out: Stability.
The nature of series [11]: Drug uptake in RjOrl:Swiss CD-1 mouse brain at 10 mg/kg, iv administered as single dose measured after 2 hrs by LC-MS analysis. The format is ADME, organism-based. The following applies: read-out: Drug uptake. In outline:
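Adult male RjOrl:Swiss CD-1 mice got one intravenous dose of 10 mg/kg. Plasma was sampled at 10, 30 and 120 min. After the last sample the mice were sacrificed and brains dissected. Blood and brain samples were prepared and analysed by LC-MS for parent and sulfoxide metabolite; brain levels reported as ng/g.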

In series [12] the test system is Blood. The experiment in a line: Inhibition of LPS-induced TNFalpha production in human whole blood preincubated with compound for 15 mins followed by LPS addition measured after 2.5 hrs by ELISA. The format is functional, tissue-based.
The species entered for series [13] is Homo sapiens. Put plainly: Selectivity ratio, Ratio of IC50 for human recombinant full length GSK3beta to IC50 for p38alpha MAPK (unknown origin). An outline of the steps:
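GSK3β was measured by ADP-Glo using 0.58 ng/µL recombinant human enzyme, 25 µM ATP and 0.2 µg/µL substrate peptide G50-58. Kinase was preincubated with serial compound dilutions for 10 min at rt, then reacted for 60 min at rt, with luminescence read-out. p38α inhibition was measured by ELISA.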

In series [14] the target is T1, Mitogen-activated protein kinase 14. Put plainly: Inhibition of human recombinant p38alpha MAPK upto 10000 nM using Ulight-CFFKNIVTPRTPPPSQGK-amide as substrate measured after 30 mins by LANCE assay relative to control. On the technique in general: Time-resolved FRET reads energy transfer from a long-lived donor to a nearby acceptor.

Glycogen synthase kinase-3 beta, sequence (P49841 whole entry): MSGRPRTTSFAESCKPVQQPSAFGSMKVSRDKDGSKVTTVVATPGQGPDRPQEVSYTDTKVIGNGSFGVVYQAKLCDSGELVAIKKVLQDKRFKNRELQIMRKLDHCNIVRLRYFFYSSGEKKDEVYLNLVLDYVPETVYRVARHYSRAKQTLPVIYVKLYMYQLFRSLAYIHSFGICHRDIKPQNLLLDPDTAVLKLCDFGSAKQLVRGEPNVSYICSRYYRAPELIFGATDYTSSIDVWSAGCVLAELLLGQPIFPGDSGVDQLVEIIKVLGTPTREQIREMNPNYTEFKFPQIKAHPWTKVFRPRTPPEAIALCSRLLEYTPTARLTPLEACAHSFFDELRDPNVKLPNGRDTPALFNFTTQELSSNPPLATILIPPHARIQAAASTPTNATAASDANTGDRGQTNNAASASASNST
Glycogen synthase kinase-3 alpha, sequence (P49840 whole entry): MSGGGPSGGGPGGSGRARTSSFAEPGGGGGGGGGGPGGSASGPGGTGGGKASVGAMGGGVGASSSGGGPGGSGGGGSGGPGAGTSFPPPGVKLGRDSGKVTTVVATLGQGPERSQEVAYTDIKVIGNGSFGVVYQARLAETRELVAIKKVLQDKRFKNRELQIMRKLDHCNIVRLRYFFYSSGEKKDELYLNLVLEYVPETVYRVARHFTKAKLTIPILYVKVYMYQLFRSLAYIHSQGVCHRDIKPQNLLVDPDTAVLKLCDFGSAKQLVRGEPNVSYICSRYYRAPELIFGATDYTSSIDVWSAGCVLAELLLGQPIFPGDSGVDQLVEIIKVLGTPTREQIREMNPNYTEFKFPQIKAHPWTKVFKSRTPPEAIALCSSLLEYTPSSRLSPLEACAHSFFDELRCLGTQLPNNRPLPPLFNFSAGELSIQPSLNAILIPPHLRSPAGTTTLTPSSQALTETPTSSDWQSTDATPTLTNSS
T1 sequence (Q16539 whole entry): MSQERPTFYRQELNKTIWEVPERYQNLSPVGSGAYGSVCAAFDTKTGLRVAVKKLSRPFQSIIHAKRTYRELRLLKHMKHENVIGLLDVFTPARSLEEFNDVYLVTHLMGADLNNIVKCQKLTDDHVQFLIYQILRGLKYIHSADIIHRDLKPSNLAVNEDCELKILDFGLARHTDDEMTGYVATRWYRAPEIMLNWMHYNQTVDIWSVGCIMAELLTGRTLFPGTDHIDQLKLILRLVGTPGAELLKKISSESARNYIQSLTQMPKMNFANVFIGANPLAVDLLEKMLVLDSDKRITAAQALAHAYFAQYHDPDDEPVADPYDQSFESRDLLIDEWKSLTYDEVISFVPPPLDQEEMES

As a reminder, the pIC50 is the negative decadic logarithm of the IC50, by convention in mol/L. On to `O=C(Nc1cc(-c2[nH]c(SCc3ccccc3)nc2-c2ccc(F)cc2)ccn1)C1CC1`, for which the negative logarithm of the IC50 (pIC50) in series [1] is 6.64; in series [2], 7.39; in [3] it was 6.07.
Consider `O=C(Nc1cc(-c2[nH]c(Cc3ccccc3)nc2-c2ccc(F)cc2)ccn1)C1CC1`, for which the negative-log IC50 (pIC50) was 7.23 in series [1], 7.74 in series [2] and 6.37 in series [3]. Further, in series [4], the remaining at 20 min was found to be 83.6%. Besides, the remaining at 10 min in series [5] worked out at 92.4%. Besides, the remaining at 0.5 h in series [6] stood at 78.1%. Further, in [7], the remaining at 4 h came to 66.1%. Further, in series [8], the remaining at 1 h worked out at 69.4%. In [9], the remaining at 3 h worked out at 68.7%. Also, in series [10], the remaining at 2 h turned out to be 69.8%.
On to `CSc1nc(-c2ccc(F)cc2)c(-c2ccnc(NC(=O)[C@H]3C[C@H](Cl)C3)c2)[nH]1`, for which the pIC50 is 6.40 in [1] and 7.42 in [2].
With `CSc1nc(-c2ccc(F)cc2)c(-c2ccnc(NC(=O)C3CC(=O)C3)c2)[nH]1`, the pIC50 in series [1] was 6.74; in series [2], 7.70.
On the same counts, the results for `Cc1nc(-c2ccc(F)cc2)c(-c2ccnc(NC(=O)C3CC3)c2)[nH]1` are 7.28 and 7.72.
On the same counts, the results for `CSc1nc(-c2ccc(F)cc2)c(-c2ccnc(NCC3CC3)c2)[nH]1` are < 5.00 and 7.85.
On the same counts, the results for `CSc1nc(-c2ccc(F)cc2)c(-c2ccnc(NC(=O)C3CCCO3)c2)[nH]1` (centres undefined) are 6.28 and 7.55.
For `O=C(Nc1cc(-c2[nH]cnc2-c2ccc(F)cc2)ccn1)C1CC1`, the negative-log IC50 (pIC50) in series [1] was 7.19; in series [2] it was 7.72.
For `CSc1nc(-c2ccc(F)cc2)c(-c2ccnc(NC(=O)[C@@H]3C[C@H]3c3ccccc3)c2)[nH]1` (relative stereo), in that order: 6.09 and 7.82.
On the same counts, the results for `CSc1nc(-c2ccc(F)cc2)c(-c2ccnc(NC(=O)c3ccoc3)c2)[nH]1` are 5.44 and 7.66.
On the same counts, the results for `O=C(Nc1cc(-c2[nH]c(-c3ccco3)nc2-c2ccc(F)cc2)ccn1)C1CC1` are 6.81 and 7.74.
On to `CSc1nc(-c2ccc(F)cc2)c(-c2ccnc(NC(=O)[C@H]3C[C@@H](Cl)C3)c2)[nH]1`, for which the negative-log IC50 (pIC50) was 6.77 in [1] and 7.74 in series [2].
For `CSc1nc(-c2ccc(F)cc2)c(-c2ccnc(NC(C)=O)c2)[nH]1`, in that order: 6.82 and 7.35.
On the same counts, the results for `C[S+]([O-])c1nc(-c2ccc(F)cc2)c(-c2ccnc(NC(=O)C3CCC3)c2)[nH]1` (centres undefined) are 6.37 and 7.54.
On the same counts, the results for `O=C(Nc1cc(-c2[nH]c(-c3ccccc3)nc2-c2ccc(F)cc2)ccn1)C1CC1` are 6.24 and 7.57.
Turning to `COc1ccc(CCC(=O)Nc2cc(-c3[nH]c(SC)nc3-c3ccc(F)cc3)ccn2)cc1`, the pIC50 in [1] was 6.27; in series [2], 7.26.
For `O=C(Nc1cc(-c2[nH]c(CCc3ccccc3)nc2-c2ccc(F)cc2)ccn1)C1CC1`, in that order: 6.88 and 7.70.
For `CSc1nc(-c2ccc(F)cc2)c(-c2ccnc(NC(=O)C3CC3)c2)n1C`, in that order: 6.20 and 6.65.
As for `C[S+]([O-])c1nc(-c2ccc(F)cc2)c(-c2ccnc(NC(=O)C3CC3)c2)[nH]1` (centres undefined), the pIC50 in series [1] was 6.63; in series [2], 7.36; in [3] it was 5.87. Moreover, the concentration at 2 h in series [11] amounted to 65.8 ng/g.
Regarding `C[S+]([O-])c1ccc(-c2nc(-c3ccc(F)cc3)c(-c3ccncc3)[nH]2)cc1` (centres undefined) [SB-203580], the negative-log IC50 (pIC50) in series [12] is 5.49.
Regarding `CSc1nc(-c2ccc(F)cc2)c(-c2ccnc(NC(=O)C3(C(F)(F)F)CC3)c2)[nH]1`, the results for the negative logarithm of the IC50 (pIC50) in [1] and in [2] were < 5.00 and 6.74, respectively.
For `CSc1nc(-c2ccc(F)cc2)c(-c2ccnc(NC(=O)CN3CCCC3=O)c2)[nH]1`, in that order: 6.90 and 7.64.
In the case of `O=C(Cc1ccc(F)cc1)Nc1cc(-c2[nH]c(SCc3ccccc3)nc2-c2ccc(F)cc2)ccn1`, the results for the pIC50 in series [1] and in series [2] were 5.82 and 8.52, respectively. Moreover, in series [7], the remaining at 4 h was 66%. In addition, the Ratio IC50 in series [13] is > 500.
Turning to `COc1cccc(CCC(=O)Nc2cc(-c3[nH]c(SC)nc3-c3ccc(F)cc3)ccn2)c1`, the pIC50 in [1] is 6.33; in [2], 7.44.
On the same counts, the results for `CSc1nc(-c2ccc(F)cc2)c(-c2ccnc(NC(=O)c3ccccn3)c2)[nH]1` are < 5.00 and 7.38.
For orientation: inhibition means the relative decrease from the control value, in per cent. On to `Cc1ncc(-c2ccnc(NC(=O)C3CC3)c2)[nH]1`, for which the pIC50 in series [1] was 5.77. In addition, in series [14], the inhibition is 1%.
Turning to `CSc1nc(-c2ccc(F)cc2)c(-c2ccnc(NC(=O)C3CCC(=O)C3)c2)[nH]1` (centres undefined), the pIC50 in series [1] is 7.14; in series [2], 7.68.
For `COc1cc(CC(=O)Nc2cc(-c3[nH]c(SC)nc3-c3ccc(F)cc3)ccn2)cc(OC)c1OC`, in that order: 6.29 and 7.89.
On to `COc1cc(CCC(=O)Nc2cc(-c3[nH]c(SCc4ccccc4)nc3-c3ccc(F)cc3)ccn2)cc(OC)c1OC`, for which the pIC50 in series [1] was 5.94; in [2] it was 7.21.
For `O=C(Nc1cc(-c2[nH]c(SCc3ccccc3)nc2-c2ccc(F)cc2)ccn1)C1CCCC1`, in that order: 6.18 and 7.70.
With `CSc1nc(-c2ccc(F)cc2)c(-c2ccnc(NC(=O)CCc3ccc(C(F)(F)F)cc3)c2)[nH]1`, the pIC50 in series [1] is 6.02; in series [2], 7.57.
On the same counts, the results for `CSc1nc(-c2ccc(F)cc2)c(-c2ccnc(NC(=O)C3CCCC3)c2)[nH]1` are 6.87 and 7.40.
On to `CC(=O)Nc1cc(-c2[nH]c(SCc3ccccc3)nc2-c2ccc(F)cc2)ccn1`, for which the pIC50 is 6.25 in series [1] and 7.29 in series [2].
Regarding `COc1cc(CCC(=O)Nc2cc(-c3[nH]c(SC)nc3-c3ccc(F)cc3)ccn2)cc(OC)c1OC`, the values for the pIC50 in series [1], in series [2] and in series [3] were 6.44, 7.06 and 5.69, respectively.
In the case of `CSc1nc(-c2ccc(F)cc2)c(-c2ccnc(NC(=O)CC3CC3)c2)[nH]1`, the values for the negative-log IC50 (pIC50) in series [1] and in series [2] were 6.67 and 7.82, respectively.
For `CSc1nc(-c2ccnc(NC(=O)C3CC3)c2)c(-c2ccc(F)cc2)n1C`, in that order: 5.75 and 5.80.
For `CSc1nc(-c2ccc(F)cc2)c(-c2ccnc(NC(=O)Cc3ccc(C(F)(F)F)cc3)c2)[nH]1`, in that order: 5.49 and 7.54.
For `CSc1nc(-c2ccc(F)cc2)c(-c2ccnc(NC(=O)C3CCC3)c2)[nH]1`, in that order: 6.88 and 7.57.
